Measurements published in ChEMBL document CHEMBL1811767, “Quinoxalin-2(1H)-one derivatives as inhibitors against hepatitis C virus” (J Med Chem, 2011).

Legend:
Hepatitis C virus = experiment: Antiviral activity against Hepatitis C virus infected in human Huh7ET cells assessed as inhibition of dicistronic viral RNA replication after 72 hrs by luciferase reporter gene assay; type: functional, organism-based, Hepacivirus hominis; conditions: Huh-7, 72 h
How it was run: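 HCV replicon Huh 7 ET cells seeded 5000/well in DMEM without G418 overnight; compounds dissolved in DMSO, diluted in DMEM, dose-response. After 72 h, replicon-derived luciferase read by Steady-Glo. Mean of four replicates; EC50 = concentration inhibiting HCV RNA replication by 50%.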

[1] = Cytotoxicity against human Huh7ET cells by CytoTox-one cell proliferation assay; type: cell-based; conditions: Huh-7
How it was run: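 Parallel plate of replicon Huh 7 ET cells (5000/well, DMEM without G418), compounds from DMSO stocks diluted in DMEM, 72 h. Viability by tetrazolium-based CytoTox-1 proliferation assay. Mean of four replicates; IC50 = concentration decreasing cell viability by 50%.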

[2] = Selectivity index, ratio of IC50 for human Huh7ET cells to EC50 for Hepatitis C virus; type: toxicity, cell-based, Huh-7; conditions: read-out: Ratio IC50/EC50
How it was run: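 SI taken as IC50 (CytoTox-1 viability, Huh 7 ET replicon cells, 72 h) divided by EC50 (replicon luciferase, same cells and exposure); each from four-replicate averages.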

EC50 (Hepatitis C virus) [µM]	Structure (SMILES)	IC50 [1] [µM]	selectivity ratio [2]
> 20	CN(C)c1cc2ncc(=O)[nH]c2cc1Nc1nc(-c2ccccc2)cs1	57.5	< 2.9
5.26	CN(c1cc2ncc(=O)[nH]c2cc1Nc1nc(-c2ccc(F)cc2)cs1)C1CCCCC1	9.92	1.9
> 20	CN(c1cc2ncc(=O)[nH]c2cc1NC(=S)Nc1cccc(C(F)(F)F)c1)C1CCCCC1	78.4	< 3.9
> 20	CN(c1cc2ncc(=O)[nH]c2cc1NC(=S)Nc1ccccc1)C1CCCCC1	49.6	< 2.8
5.39	CN(c1cc2ncc(=O)[nH]c2cc1Nc1nc(-c2ccc(Cl)cc2)cs1)C1CCCCC1	16.7	3.1
4.19	CC(C)Cc1nc2cc(N(C)C3CCCCC3)c(Nc3nc(-c4ccccc4)cs3)cc2[nH]c1=O	33.3	7.9
5.48	CN(c1cc2ncc(=O)[nH]c2cc1NC(=S)NC(=O)c1cccc2ccccc12)C1CCCCC1	9.98	1.82
2.42	CN(c1cc2ncc(=O)[nH]c2cc1NC(=S)NC(=O)c1ccccc1)C1CCCCC1	11.1	4.57
3.97	CN(c1cc2ncc(=O)[nH]c2cc1NC(=N)NCc1ccc(OC(F)(F)F)cc1)C1CCCCC1	3.7	0.9
5.19	O=c1cnc2cc(N3CCOCC3)c(Nc3nc(-c4ccccc4)cs3)cc2[nH]1	58.3	11.2
> 20	CN(c1cc2c(cc1Nc1nc(-c3ccccc3)cs1)NC(=O)CS2)C1CCCCC1	13.8	< 0.69
12.8	CN(c1cc2ncc(=O)[nH]c2cc1NC(=N)NCc1ccc(F)cc1)C1CCCCC1	10.2	0.8
> 20	COc1ccc(-c2csc(Nc3cc4[nH]c(=O)cnc4cc3N(C)C3CCCCC3)n2)cc1	15	< 0.75
> 20	CN(c1cc2ncc(=O)[nH]c2cc1NC(=N)NCc1ccccn1)C1CCCCC1	48.6	< 2.4
1.19	CN(c1cc2c(cc1Nc1nc(-c3ccccc3)cs1)NC(=O)C1CCCCN21)C1CCCCC1 (stereo not given)	11	9.27
> 20	CN(c1cc2ncc(=O)[nH]c2cc1Nc1nc(-c2ccc(-c3ccccc3)cc2)cs1)C1CCCCC1	82	< 4.1
3.94	CN(c1cc2ncc(=O)[nH]c2cc1NC(=N)NCc1ccc(Cl)cc1)C1CCCCC1	4.4	1.12
1.8	CN(c1cc2ncc(=O)[nH]c2cc1NC(=S)NC(=O)c1ccco1)C1CCCCC1	17.3	9.6
4.57	CN(c1cc2ncc(=O)[nH]c2cc1Nc1nc2c(s1)Cc1ccccc1-2)C1CCCCC1	10.9	2.39
3.81	CCCN(CCC)c1cc2ncc(=O)[nH]c2cc1Nc1nc(-c2ccccc2)cs1	31.6	8.3
5.16	COc1cc(C(=O)NC(=S)Nc2cc3[nH]c(=O)cnc3cc2N(C)C2CCCCC2)cc(OC)c1OC	15.9	3.1
4.61	CN(c1ccccc1)c1cc2ncc(=O)[nH]c2cc1Nc1nc(-c2ccccc2)cs1	15.9	3.4
3.27	Cc1ccsc1C(=O)NC(=S)Nc1cc2[nH]c(=O)cnc2cc1N(C)C1CCCCC1	12.6	3.84
12.2	CN(c1cc2ncc(=O)[nH]c2cc1Nc1nc(-c2ccco2)cs1)C1CCCCC1	11.9	1
> 20	CN(c1cc2ncc(=O)[nH]c2cc1NC(=S)Nc1cccc2ccccc12)C1CCCCC1	43.6	< 2.2
